# Kir21 block: inhibitors of mouse Kir2.1 inward-rectifier potassium channel | HEK293-Kir2.1, FluxOR thallium flux fluorescence; active compounds read low | B-score at 10 µM | P35561 | 310,000 tested, 0.85% active;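 active means fluorescence ratio B-score at or below minus 3 SD of library scores, with starting-brightness B-score within 2 SD, cut at about -4.2 in these data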;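 further: channel flux triggered by added potassium and thallium sulfate stimulus; B-score of peak minus minimum fluorescence over baseline after thallium stimulus; more negative B-score means stronger Kir2.1 block with less thallium influx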
# KCNQ1 inh: blocks the human KCNQ1 potassium channel | CHO-K1 KCNQ1, FluxOR thallium flux fluorescence; active compounds read high | B-score at 10 µM | 310,000 tested, 1.3% active | AID 2642;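 active means compounds whose thallium flux B-score, printed positive for inhibition, exceeds three library SD while starting fluorescence stays within three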;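 further: channel opened by potassium depolarization with thallium stimulus after 20 min compound exposure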
# KCNK9 block: inhibitors of human KCNK9 two-pore domain potassium channel. Q9NPC2. HEK293 KCNK9, FluxOR thallium flux fluorescence; active compounds read low. B-score at 10 µM. 310,000 tested, 1.2% active. AID 488922;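 active means ratio B-score over 3 SD below the library mean, with starting fluorescence within 5 SD of its mean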;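 further: negative B-score means less thallium flux so channel inhibition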
# KCNK3 inh: human KCNK3 channel inhibition, primary screen; B-score at 10 µM; 340,000 tested, 0.84% active; CHO-KCNK3 thallium flux, FluxOR fluorescence; active compounds read low; AID 602410;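 active means B-score under library mean minus 4 SD, starting fluorescence ratio at most library mean plus 5 SD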;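 further: more negative B-score means stronger inhibition of thallium flux through KCNK3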
# Target sequence (O14649 whole entry, looked up): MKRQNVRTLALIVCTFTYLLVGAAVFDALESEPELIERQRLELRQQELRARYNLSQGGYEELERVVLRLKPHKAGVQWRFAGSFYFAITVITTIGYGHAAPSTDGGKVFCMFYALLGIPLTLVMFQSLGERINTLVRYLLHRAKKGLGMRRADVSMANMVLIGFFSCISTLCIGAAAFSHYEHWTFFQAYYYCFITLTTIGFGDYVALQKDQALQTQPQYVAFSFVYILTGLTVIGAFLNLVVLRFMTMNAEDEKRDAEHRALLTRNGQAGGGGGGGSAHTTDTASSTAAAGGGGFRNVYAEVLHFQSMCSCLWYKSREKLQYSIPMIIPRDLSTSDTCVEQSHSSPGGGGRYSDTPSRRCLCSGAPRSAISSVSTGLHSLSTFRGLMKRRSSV
# KCNQ1 act: potentiates or activates the human KCNQ1 potassium channel | P51787 | CHO-K1 KCNQ1, thallium flux FluxOR fluorescence; active compounds read high | B-score at 10 µM | 310,000 tested, 0.35% active | AID 2648;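 active means fluorescence ratio B-score, a plate-corrected score, at least three library SD, with initial intensity B-score within 5 SD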
#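 System: CHO-K1 cells stably expressing KCNQ1 / Medium: assay buffer for compound exposure, DMSO matched across wells / Reagent: thallium- and potassium-containing depolarizing buffer / Compound: one concentration, matched DMSO / Incubation: 20 min compound pretreatment at room temperature / Measured by: kinetic FluxOR fluorescence, 10 s baseline plus 110 s post-stimulus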
# hERG rescue: shields human hERG channel from block by proarrhythmic agents; AID 1511; activation (rescue from dofetilide block), less the hit threshold, % at 10 µM; Q12809; 310,000 tested, 0.51% active; CHO-hERG, FluxOR thallium flux, dofetilide IC70 present;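 active means activation above the mean of controls blocked by dofetilide plus 5 SD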;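 further: thallium influx through hERG after potassium depolarization seen as dye fluorescence rise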
# KCNK3 inh conf: confirmation of human KCNK3 two-pore domain potassium channel inhibitors; ratio percent of control, % at 10 µM; 2,400 tested, 99% active; shares compounds with KCNK3 inh; CHO-KCNK3 thallium flux, FluxOR fluorescence; 0% buffer, 100% carvedilol maximal block;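 active means ratio percent of control, averaged over triplicates, above buffer control mean plus 5 SD, cut at about 64% in these data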;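 further: ratio is the fluorescence rise from min to max over baseline after thallium stimulus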
# KCNK3 noninduced: activity in cells without induced KCNK3 expression. AID 651747. non-induced KCNK3 parental cells, FluxOR thallium flux; active compounds read low. thallium flux ratio (lower = more inhibition) at 10 µM. shares compounds with KCNK3 inh. 2,400 tested, 40% active;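 active means thallium flux ratio, averaged over three wells, more than 5 SD below the buffer control mean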;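 further: host cells are CHO cells without KCNK3 induction; ratio is peak minus trough fluorescence over baseline then normalized to buffer controls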
# Numbers without * were called inactive; i = inactive; x = not tested or not shown. Hits are enriched below; roughly 3.7% of the tested compounds scored in any of these assays.
SMILES,Kir21 block,KCNQ1 inh,KCNK9 block,KCNK3 inh,KCNQ1 act,hERG rescue,KCNK3 inh conf,KCNK3 noninduced
COc1cccc(C(=O)C2CCCN(Cc3cccn3-c3ccccn3)C2)c1 (stereo not given),-1.83,i,i,i,i,-22.6,x,x
CC1CCN(S(=O)(=O)c2ccc3ncn(CC(=O)N(C)Cc4ccccc4)c(=O)c3c2)CC1,-0.02,i,i,-12.6*,i,-2.1,72.3*,i
Cc1cc(C(=O)c2ccccc2)c(NC(=O)CN2CCOCC2)s1,1.74,i,i,i,i,-9.4,x,x
O=C(COc1ccccc1)N(Cc1ccco1)c1ccc(O)cc1,-0.45,i,i,i,i,-1.7,x,x
CC(C)Sc1nc(N2CCCC2)c2c(c1C#N)CC(C)(C)OC2,-1.2,i,i,-10*,i,-9.4,118.3*,0.135*
COc1ccc(C)cc1-n1c(SCC(=O)Nc2cc(C)on2)nc2sc(C)c(C)c2c1=O,-0.36,i,i,-11.2*,i,-7.5,128.0*,i
N#Cc1sc2nc(-c3cccs3)cc(-c3ccc(Cl)cc3)c2c1N,-0.78,i,-6.97*,-14.2*,i,-11.1,131.7*,i
O=C(c1cc2cc(F)ccc2[nH]1)N1CCC(Cc2ccccc2)CC1,-0.22,i,i,i,i,-0.5,x,x
CC1CN(S(=O)(=O)c2cc(C(=O)N(CCc3ccccc3)Cc3ccccc3)ccc2Cl)CC(C)O1 (stereo not given),0.72,i,i,-8.74*,i,-16.0,85.0*,i
COC(=O)C(C)Sc1nc2ccsc2c(=O)n1Cc1ccccc1 (stereo not given),-0.24,i,i,-9.42*,i,-14.0,93.7*,i
Cc1cc(/C=N/NC(=O)c2ccccn2)c(C)n1-c1cccc([N+](=O)[O-])c1,0.9,i,i,-9.03*,i,-3.4,88.3*,i
CCCC(=O)Nc1ccc(-c2csc(N/N=C\c3ccncc3)n2)cc1,0.78,i,i,-8.8*,i,-8.3,106.7*,0.155*
Cc1cc(C)c2nc(-c3cccc(Cl)c3)c(C)c(C(=O)N3CCOCC3)c2c1,-0.99,i,-7.37*,-9.55*,i,-13.1,121.7*,0.15*
CC1=C(C(=O)Nc2cccc(C(=O)NC(C)c3ccccc3)c2)SCCO1 (stereo not given),-1.55,i,i,-8.89*,i,-12.6,76.0*,i
Cc1c(S(=O)(=O)N2CCN(c3ccccc3)CC2)c(=O)n(C)c(=O)n1C,-0.38,i,i,i,i,-8.2,x,x
COc1ccc(Oc2nc(C)cc(C)c2S(C)(=O)=O)cc1,0.04,i,i,i,i,-9.6,x,x
CC1CC(Nc2ccccc2)c2ccccc2N1C(=O)c1ccco1 (stereo not given),-3.17,i,i,-13.1*,i,-10.3,115.3*,i
c1ccc2c(-c3c[nH]c4ccccc34)c3ccccc3nc2c1,0.26,i,i,-9.96*,i,0.6,123.0*,i
CSc1ncccc1C(=O)NC(C)CCc1ccccc1 (stereo not given),-2.16,i,i,i,i,-2.3,x,x
CCCN1CCN(C(=O)Nc2cccc(C(F)(F)F)c2)CC1,0.18,i,i,-10.3*,i,-11.1,106.3*,i
COc1ccc(Cl)cc1N(C(=O)c1ccco1)C(C(=O)NC1CCCC1)c1ccco1 (stereo not given),-1.29,i,i,i,i,-3.7,x,x
Cc1cc(O)c(C(C)C)cc1NC(=O)c1cccc(Cl)c1,1.42,i,i,-9.04*,i,-16.7,109.3*,i
O=C(C[C@@H]1C/C=C\CCC(=O)OC[C@H](Cc2ccccc2)NC1=O)N[C@@H](CO)Cc1ccccc1,x,x,x,i,x,x,x,x
OC(CNCc1ccco1)COc1ccccc1 (stereo not given),-0.05,i,i,i,i,-4.5,x,x
COC(=O)[C@@]1(Cc2ccc(OC)cc2)[C@H]2c3cc(C(=O)N4CCCC4)n(C[C@H](O)CO)c3C[C@H]2CN1C(=O)c1ccccc1,-0.43,i,i,x,i,-3.8,x,x
SMILES,Kir21 block,KCNQ1 inh,KCNK9 block,KCNK3 inh,KCNQ1 act,hERG rescue,KCNK3 inh conf,KCNK3 noninduced
Cc1cccc(C(=O)N2c3ccccc3C(=O)OC2c2ccc3c(c2)OCO3)c1 (stereo not given),-0.06,i,i,i,i,-5.7,x,x
COc1cccc(NC(=O)CN(C)C(=O)c2cc(-c3ccc(F)cc3)nc3ccccc23)c1,0.93,i,i,-9.3*,i,-25.0,133.0*,0.11*
CCN(CC(=O)Nc1cccc(C#N)c1)CC(=O)Nc1cccc(OC)c1,-2.42,i,i,-9.67*,i,-16.6,90.3*,i
COC(=O)c1c(S(=O)(=O)NCc2ccccc2)sc(C(=O)O)c1C,-0.39,i,i,-10.8*,i,-10.0,120.7*,0.158*
COc1ccc2c(C)cc(N3CCN(c4ccc(F)cc4)CC3)nc2c1,2.16,i,i,-9.53*,i,-4.1,114.3*,i
CCN(CC)C(=O)C(Oc1ccc(S(=O)(=O)N2CCCC2)cc1[N+](=O)[O-])c1ccccc1 (stereo not given),1.99,i,-7.14*,-11.3*,i,-3.3,98.0*,i
COc1ccc(C)cc1NC(=O)c1ccc2c(c1)OCO2,-0.1,i,i,i,i,-3.0,x,x
Cc1cccc2cc(CN(Cc3ccco3)C(=O)Nc3cccc(C#N)c3)c(Cl)nc12,-2.72,6*,i,-9.3*,i,-10.8,122.3*,0.139*
Cc1ccc(Cl)c(OCC(=O)Nc2ccccc2N2CCCCC2)c1,-2.17,i,i,-10.4*,i,-13.7,123.3*,0.146*
CC1CCCC(C)N1C(=O)CN1C(=O)c2ccccc2S1(=O)=O (stereo not given),x,x,x,i,x,x,x,x
O=C(N/N=C/c1cccnc1)c1ccccc1OCc1cccc(Br)c1,0.15,i,i,i,i,-10.8,x,x
CCOC(=O)c1c(C)n(-c2ccc(OC)cc2)c2ccc(O)c(CN(C)C)c12,-2.03,i,i,i,i,-17.5,x,x
Cc1ccc(S(=O)(=O)N(C)C)cc1-n1c(SCC(=O)N(C)C)nc2ccccc2c1=O,1.97,i,i,i,i,-6.1,x,x
O=C(COc1ccc(Br)cc1)Nc1ccc(NC(=O)c2ccccc2)cc1,0.38,i,i,i,i,-6.6,x,x
Cc1cccc(Nc2nc(N)c([N+](=O)[O-])c(N3CC(C)OC(C)C3)n2)c1 (stereo not given),0.68,i,i,-8.96*,i,-10.1,88.3*,i
Cc1ccc(Cl)cc1N1CCN(C(=O)c2ccc(CN3CCOCC3)cc2)CC1,-1.61,i,i,i,i,-2.9,x,x
COc1ccc(C(=O)O)cc1S(=O)(=O)NCCN(C)C,1.41,i,i,i,i,-6.5,x,x
